We go through 7 molecules from ChEMBL document CHEMBL2177071, “The effect of Pro(2) modifications on the structural and pharmacological properties of endomorphin-2” (J Med Chem, 2012).

Data set [1] has as its target Delta-type opioid receptor (Rattus norvegicus) (UniProt P33533). Description: (§1) Displacement of [3H][Ile5,6]deltorphin 2 from delta opioid receptor in Wistar rat brain membranes. It counts as cell membranes. The following applies: Membrane. The method in brief:
(§2)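 Competitive displacement in crude rat brain membrane preparation, with the test peptide at a range of concentrations. Ki is calculated from EC50 by Cheng–Prusoff, Ki = EC50/(1+[ligand]/Kd), using Kd values from the literature. Means ± SEM, n ≥ 3.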

The target of data set [2] is Delta-type opioid receptor (Rattus norvegicus, UniProt P33533). The data set is described as §1. It counts as cell membranes, Membrane. A digest of the protocol: as §2
Data set [3] can be described thus: Half life in Wistar rat brain homogenate. It counts as ADME, tissue-based. The method in brief: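 Peptide incubated in crude rat brain membrane homogenate with a protein content of 4.7 mg/mL, and its disappearance followed over time. Half-life is calculated from pseudo-first-order kinetics. Means of at least three individual experiments ± SEM.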
In data set [4] the target is T1, Mu-type opioid receptor (Rattus norvegicus, UniProt P33535). Briefly: Agonist activity at mu opioid receptor in Wistar rat brain membranes after 60 mins by [35S]GTPgammaS binding assay. Type of data set: functional, cell membranes, Membrane.
Data set [5] has as its target T1, Mu-type opioid receptor. It counts as cell membranes, Wistar, Membrane.

Structures are written as SMILES.

Delta-type opioid receptor, sequence (P33533 whole entry): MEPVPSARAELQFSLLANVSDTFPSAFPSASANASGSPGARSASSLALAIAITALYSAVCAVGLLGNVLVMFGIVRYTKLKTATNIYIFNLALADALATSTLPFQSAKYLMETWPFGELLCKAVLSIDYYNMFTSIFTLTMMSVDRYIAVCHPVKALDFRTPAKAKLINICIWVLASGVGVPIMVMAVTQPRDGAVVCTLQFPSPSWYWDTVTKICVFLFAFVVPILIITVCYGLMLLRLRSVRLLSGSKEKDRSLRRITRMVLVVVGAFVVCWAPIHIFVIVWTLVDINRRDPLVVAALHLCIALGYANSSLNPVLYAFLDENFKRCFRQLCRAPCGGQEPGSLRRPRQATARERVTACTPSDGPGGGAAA
Delta-type opioid receptor (Rattus norvegicus), sequence (P33533 whole entry): as above
T1 sequence (P33535 whole entry): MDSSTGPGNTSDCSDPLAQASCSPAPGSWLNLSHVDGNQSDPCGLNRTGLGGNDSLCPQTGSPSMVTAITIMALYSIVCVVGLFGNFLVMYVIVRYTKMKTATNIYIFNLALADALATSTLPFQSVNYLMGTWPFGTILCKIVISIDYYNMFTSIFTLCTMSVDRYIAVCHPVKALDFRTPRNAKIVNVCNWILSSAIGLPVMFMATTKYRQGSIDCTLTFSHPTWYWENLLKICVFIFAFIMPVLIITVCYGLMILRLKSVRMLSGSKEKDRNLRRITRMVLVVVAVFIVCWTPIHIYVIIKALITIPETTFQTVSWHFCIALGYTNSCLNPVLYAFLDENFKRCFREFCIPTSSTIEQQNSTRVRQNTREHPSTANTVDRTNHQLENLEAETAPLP

A word on the Ki: it is a dissociation constant, usually derived from enzyme kinetics or from competition with a known ligand. A lower Ki goes with higher affinity. Take `NC(=O)[C@H](Cc1ccccc1)NC(=O)[C@H](Cc1ccccc1)NC(=O)[C@@H]1CC=CC[C@@H]1NC(=O)[C@@H](N)Cc1ccc(O)cc1`: the Activity result in data set [1] is “Dose-dependent effect”. The molecule further showed a Ki in data set [2] of more than 10000 nM.
For `NC(=O)[C@H](Cc1ccccc1)NC(=O)[C@H](Cc1ccccc1)NC(=O)[C@@H]1CC=C[C@@H]1NC(=O)[C@@H](N)Cc1ccc(O)cc1`, in that order: “Dose-dependent effect” and more than 10000 nM.
In general, half-life refers to the time in which the quantity being followed falls by half. Low values mean rapid decline, high ones slow decline. `NC(=O)[C@H](Cc1ccccc1)NC(=O)[C@H](Cc1ccccc1)NC(=O)[C@@H]1CCCN1C(=O)[C@@H](N)Cc1ccc(O)cc1` [ENDOMORPHIN 2]: in data set [1], the Activity result was “Dose-dependent effect”. The molecule further gave a half-life in data set [3] of 5.8 min.
One may read the EC50 as the concentration at which the effect is half-maximal. High values mean a need for much substance, low ones an effect from little substance. At Mu-type opioid receptor [4], `NC(=O)[C@H](Cc1ccccc1)NC(=O)[C@H](Cc1ccccc1)NC(=O)C[C@@H]1CCCN1C(=O)[C@@H](N)Cc1ccc(O)cc1` had a concentration for a half-maximal effect (EC50) of 845 nM. The Activity entry in data set [1] is “Dose-dependent effect”. Moreover, the Ki is more than 10000 nM in data set [2] and 27 nM on Mu-type opioid receptor [5]. In data set [3], this molecule showed a half-life of 34 min.
Regarding `NC(=O)[C@H](Cc1ccccc1)NC(=O)[C@H](Cc1ccccc1)NC(=O)[C@H]1CC=C[C@H]1NC(=O)[C@@H](N)Cc1ccc(O)cc1`, the Activity entry in data set [1] is “Dose-dependent effect”. The molecule further yielded a Ki in data set [2] of 9930 nM. Moreover, the half-life in data set [3] was more than 1200 min.
On the same counts, the results for `NC(=O)[C@H](Cc1ccccc1)NC(=O)[C@H](Cc1ccccc1)NC(=O)[C@H]1CC=CC[C@H]1NC(=O)[C@@H](N)Cc1ccc(O)cc1` are “Dose-dependent effect”, 1030 nM and more than 1200 min.
The molecule `NC(=O)[C@H](Cc1ccccc1)NC(=O)[C@H](Cc1ccccc1)NC(=O)[C@@H]1C[C@@H](O)CN1C(=O)[C@@H](N)Cc1ccc(O)cc1` displayed a concentration giving a half-maximal response (EC50) on Mu-type opioid receptor [4] of 66 nM. The Activity entry in data set [1] is “Dose-dependent effect”. Further, the Ki is more than 10000 nM in data set [2] and 44 nM at Mu-type opioid receptor [5]. The same molecule yielded a half-life in data set [3] of 17 min.
